Experimental data pooled from the literature.
Lines come from different studies, so protocols differ.
Target: Discoidin domain-containing receptor 2 (DDR2, Homo sapiens, UniProt Q16832)

| Compound | read-out | action | method | tested at | measurement | result |
| --- | --- | --- | --- | --- | --- | --- |
| COc1cc(Cl)c(C(=O)N[C@@H](CN[C@H]2CC[C@@H](N)CC2)Cc2ccc(C#N)cc2)cc1-c1ccc(CN[C@H](C)c2ccc(C)cc2)o1 | enzyme activity | inhibitor | – | 1 µM | remaining activity | 104% |
| Cc1c[nH]c2nccc(Oc3c(F)cc(Nc4cc(Cl)nc(N)n4)cc3F)c12 | cell-free assay | – | competition with immobilised ligand | 0.1 µM | remaining binding | 57% |
| CCN(CC)CCNC(=O)c1c(C)[nH]c(/C=C2\C(=O)Nc3ccc(F)cc32)c1C | enzyme activity | inhibitor | – | 0.1 µM | remaining activity | 101% |
| CCC(=O)N[C@H]1CC[C@@H](C(=O)N(C)c2ccc(-c3nc4ccccc4o3)cc2)C1 | cell-free assay | – | competition with immobilised ligand | 1 µM | remaining binding | 100% |
| CNC(=O)c1cc2c(Oc3ccc(NC(=O)C4(C(=O)Nc5ccc(F)cc5)CC4)cc3)ccnc2cc1OC | enzyme activity | inhibitor | radiometric | 1 µM | inhibition | 104% |
| C[C@@H]1CN(c2cc(-c3n[nH]c4ccc(OC5(C)CC5)cc34)ncn2)C[C@H](C)O1 | cell-free assay | – | competition with immobilised ligand | 0.1 µM | remaining binding | 82% |
| Cc1cnc(NC2CCOCC2)nc1-n1cnc(C(=O)NC(CN)c2cc(F)cc(Cl)c2)c1 (stereo not drawn) | enzyme activity | inhibitor | radiometric | 1 µM | remaining activity | 102% |
| Cc1ccc(NC(=O)c2ccc(C)c(C(F)(F)F)c2)cc1C#Cc1nn(C2CCC(O)CC2)c2ncnc(N)c12 (stereo not drawn) | cell-free assay | – | – | 10 µM | remaining signal | 16% |
| CS(=O)(=O)c1cc(C2(NC(=O)c3cncc4c3cnn4-c3ccc(F)cc3)CC2)ccn1 | cell-free assay | – | competition with immobilised ligand | 1 µM | remaining binding | 100% |
| Cc1ccc(Nc2nccc(N(C)c3ccc4c(C)n(C)nc4c3)n2)cc1S(N)(=O)=O | cell-free assay | – | – | 0.5 µM | remaining signal | 36.2% |
| CS(=O)(=O)N1CCCC(NC(=O)[C@H](CCC2CCCCC2)NC(=O)c2ccc(CNC(=O)c3cnc4ccccn34)cc2)C1 (stereo partly drawn) | cell-free assay | – | competition with immobilised ligand | 0.1 µM | remaining binding | 0% |
| CCN(CC)CCNC(=O)c1c(C)[nH]c(/C=C2\C(=O)Nc3ccc(F)cc32)c1C | enzyme activity | inhibitor | – | 0.3 µM | inhibition | -8% |
| O=C(Nc1ccc(Oc2ccc(F)cc2)cc1)N1CCc2ncccc2[C@H]1c1ccc(F)cc1 | cell-free assay | – | competition with immobilised ligand | 1 µM | remaining binding | 100% |
| O=C1Nc2ccc(Cl)cc2C1=Cc1cc(Cl)c(O)c(Cl)c1 | cell-free assay | – | – | 0.5 µM | remaining signal | 85.8% |
| CO[C@H]1CC[C@H](CNc2ccc(S(=O)(=O)NC(=O)c3ccc(N4CCN(CC5=C(c6ccc(Cl)cc6)CC(C)(C)CC5)CC4)cc3Oc3cnc4[nH]ccc4c3)cc2[N+](=O)[O-])CC1 | cell-free assay | – | competition with immobilised ligand | 1 µM | remaining binding | 100% |
| CCCOc1ccc(OC)c(F)c1C(=O)c1ccc(C(=O)N[C@@H]2CNC[C@H]2NC(=O)c2ccc3[nH]ncc3c2)cc1 | enzyme activity | inhibitor | – | 10 µM | remaining activity | 103% |
| COc1cc2c(N3CCN(C(=O)Nc4ccc(OC(C)C)cc4)CC3)ncnc2cc1OCCCN1CCCCC1 | cell-free assay | – | – | 0.5 µM | remaining signal | 102% |
| CC(C)(C)c1nc2c(s1)c1nc(N)ncc1c1ccc(NS(=O)(=O)c3c(F)cccc3F)c(F)c12 | enzyme activity | inhibitor | radiometric | 1 µM | remaining activity | 69% |
| Cc1[nH]c(/C=C2\C(=O)Nc3ccc(F)cc32)c(C)c1C(=O)N[C@H]1CCN(C(=O)N(C)C)C1 | enzyme activity | inhibitor | – | 0.1 µM | remaining activity | 113% |
| C=CC(=O)Nc1cc(Nc2nccc(Nc3cc(Cl)c(F)cc3C(C)(C)O)n2)c(OC)cc1N1CC[C@@H](N(C)C)C1 | enzyme activity | inhibitor | – | 1 µM | inhibition | 1% |
| CNC(=O)c1cc(Oc2ccc(NC(=O)Nc3ccc(Cl)c(C(F)(F)F)c3)cc2)ccn1 | enzyme activity | inhibitor | – | 10 µM | inhibition | 111% |
| Nc1ncnc2occ(-c3ccc(NC(=O)Nc4cc(C(F)(F)F)ccc4F)cc3)c12 | cell-free assay | – | – | 20 µM | remaining signal | 1.4% |
| O=C(Nc1cnn(-c2csc(C(=O)NC3COC3)c2)c1)Nc1c(F)cccc1Cl | enzyme activity | inhibitor | – | 5 µM | remaining activity | 96.6% |
| CCCS(=O)(=O)Nc1ccc(F)c(C(=O)c2c[nH]c3ncc(-c4ccc(Cl)cc4)cc23)c1F | enzyme activity | inhibitor | – | 1 µM | inhibition | < 10% |
